Source: PubChem (several laboratories)
Rows were chosen to be rich in hits. Some 1.8% of all compounds tested hit in one or more screens of this group.
MsrA inhibitor = inhibitors of bovine MsrA; purified bovine MsrA, absorbance read-out; inhibition, % at 15.5 µM; actives 0.75% (n = 360,000); AID 651718
SKN-1 inh = blocks SKN-1 activity in C. elegans; actives 0.49% (n = 360,000); C. elegans VP596 Pgst-4::GFP/RFP ratio, acrylamide-induced, 24 h; inhibition, % at 21.8 µM;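 active means interference check ratio from 0.5 to 1.5 plus GFP to RFP signal ratio inhibition reaching or exceeding a fixed threshold, cut at about 30% in these data, passing the limit was not always enough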
bovine MsrA act = activates bovine MsrA enzyme | activation, % at 10.6 µM | purified bovine MsrA, absorbance read-out | AID 602163 | actives 0.3% (n = 360,000); in the data active means activation above about 7.5%
DAGLB inhibitor = diacylglycerol lipase beta (human) inhibition; Q8NCG7; HEK293T DAGLB membrane lysate, EnzChek fluorogenic substrate; inhibition, % at 5.17 µM; actives 0.059% (n = 340,000); AID 504411; in the data active means inhibition above about 34%
Target sequence (Q8NCG7 whole entry, looked up): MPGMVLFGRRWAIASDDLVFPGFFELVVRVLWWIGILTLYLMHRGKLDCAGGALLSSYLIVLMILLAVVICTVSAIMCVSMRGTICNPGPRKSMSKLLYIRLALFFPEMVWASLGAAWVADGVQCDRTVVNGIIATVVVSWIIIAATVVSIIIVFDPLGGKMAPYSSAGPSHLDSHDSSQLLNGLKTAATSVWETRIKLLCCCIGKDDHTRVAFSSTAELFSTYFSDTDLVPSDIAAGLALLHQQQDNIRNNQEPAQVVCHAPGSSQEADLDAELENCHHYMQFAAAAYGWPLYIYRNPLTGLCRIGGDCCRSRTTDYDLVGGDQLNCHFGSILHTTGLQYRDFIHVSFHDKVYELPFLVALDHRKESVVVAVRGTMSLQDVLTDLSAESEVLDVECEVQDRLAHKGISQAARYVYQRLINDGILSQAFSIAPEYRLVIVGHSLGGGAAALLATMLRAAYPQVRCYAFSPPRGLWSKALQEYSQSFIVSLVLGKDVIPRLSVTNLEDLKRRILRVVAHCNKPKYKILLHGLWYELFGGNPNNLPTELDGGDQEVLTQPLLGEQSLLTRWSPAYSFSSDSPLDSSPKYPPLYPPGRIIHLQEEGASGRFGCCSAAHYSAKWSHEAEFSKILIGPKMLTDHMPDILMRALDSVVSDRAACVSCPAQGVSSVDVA
MT1-MMP act inh = MT1-MMP (human) activation inhibition | P50281 | HT1080 RFP-PRO-GFP cells, GFP/RFP ratio fluorescence, overnight; percent of plate control window, DMSO zero | GFP/RFP ratio change, % at 20 µM | actives 0.061% (n = 360,000) | AID 651647;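 active means GFP/RFP ratio change of at least 30% with cell ATP level not reduced by more than half and red fluorescence within 50% of control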
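Test system: HT1080 cells expressing an RFP-PRO-GFP fluorescent reporter construct / Compound dosing: single-point 20 µM compound, 1% DMSO / Schedule: cells overnight before dosing, compound overnight, 37 °C, 5% CO2 / Evaluation: GFP/RFP fluorescence ratio / Control set: DMSO and RFP-L50D-GFP cell wells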
beta cell repl = MIN6 beta-cell proliferation induction; proliferation, % at 10 µM; MIN6 cells proliferation, ATPlite luminescence, 48 h; cells starved in 0.2% serum; 100% = growth in 10% serum; actives 0.29% (n = 330,000); AID 2380;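 active means compounds whose signal lies at least 3.5 SD above the mean of all wells on their plate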
MsrA conf = confirmation of bovine MsrA inhibitors. shares compounds with MsrA inhibitor. purified bovine MsrA, absorbance read-out. inhibition, % at 15.5 µM. actives 41% (n = 2,300);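 further: coupled to thioredoxin reductase with NADPH and selenocystamine and DMSO as substrate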
Each line names hits and unclear results; the compound was inactive in the other large screens (follow-up assays come after a bar, where shown). Unless noted, no stated cut-off is given here; in the data, active means inhibition above about 4.5%; inactive means the rest.

O=C(N/N=C/c1ccc[nH]1)c1ccc2c(c1)OCO2	MsrA inhibitor 5.1 | MsrA conf inactive
COC(=O)C1=C(C)N(Cc2ccccc2C(F)(F)F)C(=NCc2ccc(C(F)(F)F)cc2)NC1c1ccc(Cl)cc1 (stereo not drawn)	none (no result: SKN-1 inh, bovine MsrA act, DAGLB inhibitor, MT1-MMP act inh, beta cell repl)
COc1ccc(-c2csc(C)n2)cc1Br	MsrA inhibitor 7.9 | MsrA conf 5.2
CCN(CC)C(=O)c1[nH]cnc1C(=O)N[C@@H](Cc1ccccc1)C(=O)OC(C)(C)C	none
COc1ccc(/C=[N+](\[O-])C2N(c3ccccc3)C(=S)SC2(C)C)cc1OC (stereo not drawn)	MsrA inhibitor 5.0 | MsrA conf inactive
CC(=O)c1ccc(NC(=O)/C(=C\c2ccco2)NC(=O)c2ccco2)cc1	MsrA inhibitor 5.7 | MsrA conf 5.4
NS(=O)(=O)c1ccc2nc(NC(=O)c3ccc(Br)o3)sc2c1	MsrA inhibitor 4.8 | MsrA conf 5.7
Cc1cccc2cc3ccccc3nc12	none
CCOC(=O)C1(Cc2ccccc2C)CCCN(C(=O)CSC)C1 (stereo not drawn)	none (no result: beta cell repl)
Nc1n[nH]c(N)c1N=Nc1ccc(Cl)cc1	MsrA inhibitor 6.1 | MsrA conf inactive
NC(=O)COC(=O)CNC(=O)c1sc2ccccc2c1Cl	none
O=C(Nc1c(F)c(F)c(F)c(F)c1F)OC[C@@H]1CSCCS(=O)(=O)N1	none (no result: SKN-1 inh, bovine MsrA act, DAGLB inhibitor, MT1-MMP act inh, beta cell repl)
COc1ccc(C(=O)Nc2ccc3c(c2)C(=O)NC3=O)cc1	none
Cc1cc(=O)c2c(ccc3c(=O)cc(C)[nH]c32)[nH]1	none (no result: SKN-1 inh, bovine MsrA act, DAGLB inhibitor, MT1-MMP act inh, beta cell repl)
COc1ccc(C=C2CCc3ccccc3C2=O)cc1	none (no result: DAGLB inhibitor, beta cell repl)
COc1cccc2cc(C(=O)Oc3ccc(NC(C)=O)cc3)c(=O)oc12	MsrA inhibitor 4.7 | MsrA conf inactive
Oc1ccc(/C=N/N=C/c2ccc(O)cc2)cc1	MsrA inhibitor 5.3 | MsrA conf 5.5
COc1cc(/C=N/NC(=O)c2cc(-c3ccccc3)nc3ccccc23)ccc1O	MsrA inhibitor 5.0 | MsrA conf inactive
O=C(O)c1ccc(/C=C/C(=O)c2ccc3c(c2)OCCCO3)cc1	MsrA inhibitor 6.5 | MsrA conf inactive
COCCCNC(=S)N/N=C/c1ccc2c(c1)OCO2	MsrA inhibitor 5.5 (no result: DAGLB inhibitor) | MsrA conf 4.9
CC(=O)NC(=S)Nc1ccc(NC(=S)NC(=O)/C=C/c2ccco2)cc1	none
Cc1c(OCC(N)=O)ccc2c(-c3ccccc3)cc(=O)oc12	MsrA inhibitor 31 | MsrA conf 40
COc1cc(NC(=O)/C=C/c2ccccc2)c(C(=O)O)cc1OC	MsrA inhibitor 4.7 | MsrA conf inactive
CN1/C(=C\C(=O)COC(=O)c2ccc(O)c(O)c2)C(C)(C)c2ccccc21	MsrA inhibitor 4.8 (no result: SKN-1 inh, bovine MsrA act, DAGLB inhibitor, MT1-MMP act inh) | MsrA conf inactive
COc1ccc(/C=N/NC(=O)c2[nH]c3ccc(C)cc3c2-c2ccccc2)c(C(=O)O)c1OC	MsrA inhibitor 6.2 (no result: beta cell repl) | MsrA conf inactive
O=C(CN1CCCCCC1)Nc1ccc([N+](=O)[O-])cc1Br	MsrA inhibitor 4.8 | MsrA conf 7.2
COc1cccc(CC(=O)Nc2cc(S(=O)(=O)N3CCOCC3)ccc2N2CCN(C)CC2)c1	none
C[C@H](CO)N1C[C@H](C)[C@H](CN(C)C(=O)Nc2cccc(F)c2)OCc2cnnn2CCCC1=O	none (no result: SKN-1 inh, bovine MsrA act, DAGLB inhibitor, MT1-MMP act inh, beta cell repl)
CC(=O)Nc1ccc(NC(=O)/C=C/c2ccc3c(c2)OCO3)cc1	MsrA inhibitor 5.5 | MsrA conf inactive
COC(=O)C1=C(C)N(Cc2ccc(Cl)cc2)C(=S)NC1c1cccc(OC)c1 (stereo not drawn)	none (no result: SKN-1 inh, bovine MsrA act, DAGLB inhibitor, MT1-MMP act inh, beta cell repl)
Oc1ccccc1O	none
COc1cc(/C=C/C(=O)OCC(=O)Nc2ccc(S(=O)(=O)N3CCCC3)cc2)ccc1O	none
COc1ccc(/C=N/NC(=O)c2cc(-c3ccccc3)nc3ccccc23)c(C(=O)O)c1OC	MsrA inhibitor 4.7 | MsrA conf inactive
C(=N\Nc1nc2ccccc2s1)/c1ccco1	MsrA inhibitor 6.2 (no result: MT1-MMP act inh) | MsrA conf 5.5
COC(=O)CSc1nn(-c2ccc(F)cc2)c(=S)s1	MsrA inhibitor 5.2 | MsrA conf inactive
Nc1[nH]c(C(=O)c2ccccc2)c(-c2cccc3ccccc23)c1C(=O)c1cccs1	none (no result: SKN-1 inh, bovine MsrA act, DAGLB inhibitor, MT1-MMP act inh, beta cell repl)
O=c1nc(N/N=C/c2ccccn2)cn[nH]1	MsrA inhibitor 4.7 | MsrA conf inactive
O=S1(=O)N=C(N(CCO)/N=C/C=C/c2ccccc2)c2ccccc21	MsrA inhibitor 8.3 (no result: beta cell repl) | MsrA conf 5.7
CN(C)N=Nc1nc[nH]c1C(N)=O	none
CC1(C)CC(=O)c2sc(NS(=O)(=O)Cc3ccccc3)nc2C1	MsrA inhibitor 5.3 | MsrA conf inactive
CCOC(=O)C1=C(Cn2cnc3ccccc32)NC(=O)NC1c1cc(C)ccc1C (stereo not drawn)	none
O=C(O)c1cccc2c1C(=O)c1cc([N+](=O)[O-])cc([N+](=O)[O-])c1-2	MsrA inhibitor 5.6 (no result: beta cell repl) | MsrA conf inactive
COC(=O)C1=C(C(=O)OC)SC2(S1)C(C(=O)OC)=C(C(=O)OC)SC1=C2c2cc(C)ccc2NC1(C)C	MsrA inhibitor 6.1 | MsrA conf inactive
CCOC(=O)C1=C(COC(=O)CSc2ccc(C)cc2)NC(=O)NC1C (stereo not drawn)	none
CC(=O)c1sc(NC(=O)c2cccnc2Cl)nc1C	MsrA inhibitor 5.0 | MsrA conf inactive
CCCCc1c(Cc2ccccc2)ncn1CCc1ccccc1OC	none (no result: DAGLB inhibitor, beta cell repl)
CN1/C(=C\C(=O)CSc2nnc(N)s2)C(C)(C)c2ccccc21	none
Cc1c(OCC(=O)C(C)(C)C)ccc2c(-c3ccccc3)cc(=O)oc12	none
O=C(Cn1cnc2ccccc2c1=O)NC1CCS(=O)(=O)C1 (stereo not drawn)	none
O=C1N=C(N2C=CC(=C3C=CNC=C3)C=C2)/C(=C/N=NC(=O)c2ccccc2O)S1	MsrA inhibitor 5.8 | MsrA conf 6.6
O=C(CN1C(=O)NC2(CCCC2)C1=O)Nc1cc(S(=O)(=O)N2CCCCC2)ccc1Cl	none
CC1(C)C(CC(=O)O)CC1C(=O)O (stereo not drawn)	none (no result: beta cell repl)
O=C(C(=O)N1CCC(CNS(=O)(=O)c2ccc(F)cc2)CC1)c1cc2ccccc2o1	none (no result: SKN-1 inh, bovine MsrA act, DAGLB inhibitor, MT1-MMP act inh, beta cell repl)
COc1cccc(CNC(=O)[C@H]2CCCN2C(=O)[C@H]2CCCN2C(=O)c2ccc(OC(F)(F)F)cc2)c1	none (no result: SKN-1 inh, bovine MsrA act, DAGLB inhibitor, MT1-MMP act inh, beta cell repl)
CCCN1C(=O)c2ccc(C(=O)Nc3nccs3)cc2C1=O	none
